Active and inactive are the calls of the source. No cut-off for these calls is given here.
Assays:
Plasma [1] = experiment: Anticoagulant activity in human plasma assessed as activated partial thromboplastin time; assay type: functional
Summary of the method: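 Pooled normal human plasma spiked with compound in PBS at 0.1 mg/mL (methods give a 0–100 μg/mL range); APTT elevation measured. Normal range 26–36 s. Values are means of two determinations.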

Aorta = experiment: Inhibition of angiogenesis in Sprague-Dawley rat aortic endothelium at 10 uM; assay type: functional, tissue-based
Summary of the method: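 Sprague-Dawley rats (2–4 months old): bisected 1 mm thoracic aortic rings embedded in Matrigel in EBM-2 with 2% FCS, no heparin. Compound added in triplicate, medium replenished every 48 h. Microvessel sprouting scored semiquantitatively by two assessors up to day 8. One-way ANOVA with Dunnett's test.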

HUVEC [2] = experiment: Inhibition of VEGF-induced HUVEC cell proliferation; assay type: functional, cell-based; details: Homo sapiens
Summary of the method: (§1)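 HUVECs seeded at 1–3 × 10^3 per well in EGM with 2% FBS and gentamicin. Proliferation driven by VEGF, FGF-1 or FGF-2; compound added typically at seven concentrations (1–50 μM) in triplicate. After 70 h, MTS reagent added for 2 h and A490 read. IC50 obtained from blank-subtracted curves.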

Heparanase = target: T1, Heparanase (Homo sapiens, UniProt Q9Y251); experiment: Inhibition of human recombinant heparanase
T1 sequence (Q9Y251 whole entry): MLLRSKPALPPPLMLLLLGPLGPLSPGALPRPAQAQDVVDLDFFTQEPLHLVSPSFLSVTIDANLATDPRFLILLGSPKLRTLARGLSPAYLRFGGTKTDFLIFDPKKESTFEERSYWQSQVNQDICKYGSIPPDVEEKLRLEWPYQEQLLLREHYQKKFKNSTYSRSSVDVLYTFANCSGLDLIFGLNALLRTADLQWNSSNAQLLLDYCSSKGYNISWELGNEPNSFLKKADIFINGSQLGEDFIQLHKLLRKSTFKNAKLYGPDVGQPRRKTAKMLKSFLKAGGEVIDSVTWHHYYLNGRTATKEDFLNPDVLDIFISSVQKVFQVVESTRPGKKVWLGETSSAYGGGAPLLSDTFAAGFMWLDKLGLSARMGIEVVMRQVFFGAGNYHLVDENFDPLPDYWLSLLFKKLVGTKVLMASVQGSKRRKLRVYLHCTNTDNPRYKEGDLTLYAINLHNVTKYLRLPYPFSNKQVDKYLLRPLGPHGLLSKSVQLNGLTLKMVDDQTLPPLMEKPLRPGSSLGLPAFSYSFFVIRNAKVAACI
Summary of the method: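 Recombinant human heparanase assayed by ultrafiltration with 3H-labelled heparan sulfate as substrate (Km = 1.64 μM). Ki values with standard error were derived from inhibition response curves.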

Plasma [3] = experiment: Anticoagulant activity in human plasma by heptest; assay type: functional
Summary of the method: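 Heptest clot assay. Plasma (centrifuged 1800g, 10 min, used within 30 min) incubated with compound 2 min at 37 °C. Factor Xa added, 2 min at 37 °C, then clotting started with Recalmix; read on a ball coagulometer. Normal range 13–20 s; means of two determinations.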

[4] = target: T2, Vascular endothelial growth factor A, long form (Homo sapiens, UniProt P15692); experiment: Binding affinity to VEGF by surface plasmon-based solution affinity assay
T2 sequence (P15692 whole entry): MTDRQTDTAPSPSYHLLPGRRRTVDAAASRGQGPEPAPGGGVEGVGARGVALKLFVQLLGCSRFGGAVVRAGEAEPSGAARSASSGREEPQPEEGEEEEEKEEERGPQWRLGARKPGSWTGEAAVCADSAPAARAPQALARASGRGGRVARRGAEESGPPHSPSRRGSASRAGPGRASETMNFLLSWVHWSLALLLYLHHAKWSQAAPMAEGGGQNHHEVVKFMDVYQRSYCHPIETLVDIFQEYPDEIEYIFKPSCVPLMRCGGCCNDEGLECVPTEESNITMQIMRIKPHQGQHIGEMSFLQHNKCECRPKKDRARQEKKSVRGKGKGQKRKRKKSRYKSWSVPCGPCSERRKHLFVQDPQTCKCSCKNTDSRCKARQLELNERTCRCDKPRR
Summary of the method: (§2)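 Surface plasmon resonance solution affinity assay on heparin-coated CM4 chips. Buffer: HBS-EP (10 mM HEPES pH 7.4, 150 mM NaCl, 3.0 mM EDTA, 0.005% polysorbate 20). Kd is the mean of at least duplicate measurements ± SD.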

HUVEC [5] = experiment: Inhibition of FGF1-induced HUVEC cell proliferation; assay type: functional, cell-based; details: Homo sapiens; summary of the method: as §1
[6] = Toxicity in rat aortic endothelium assessed as microvessel sprouts at 10 and 50 uM after 6 or 7 days; assay type: tissue-based, Sprague-Dawley, Aorta; details: ex_vivo, 168 h
Summary of the method: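 Aortic ring viability check: on day 6 or 7, compound or medium was withdrawn and complete medium with VEGF (typically 10 ng/mL) was added for up to 7 more days. New microvessel sprouting was taken as a sign of viable tissue.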

[7] = target: Fibroblast growth factor 1 (Homo sapiens, UniProt P05230); experiment: Binding affinity to FGF1 by surface plasmon-based solution affinity assay; summary of the method: as §2
Sequence of Fibroblast growth factor 1 (P05230 whole entry): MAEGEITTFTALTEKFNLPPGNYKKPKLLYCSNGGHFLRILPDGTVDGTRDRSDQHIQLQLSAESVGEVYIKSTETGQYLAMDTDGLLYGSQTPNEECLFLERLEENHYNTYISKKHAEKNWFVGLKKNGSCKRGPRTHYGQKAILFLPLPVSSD

[8] = target: Fibroblast growth factor 2 (Homo sapiens, UniProt P09038); experiment: Binding affinity to FGF2 by surface plasmon-based solution affinity assay
Sequence of Fibroblast growth factor 2 (P09038 143-288 limits assumed): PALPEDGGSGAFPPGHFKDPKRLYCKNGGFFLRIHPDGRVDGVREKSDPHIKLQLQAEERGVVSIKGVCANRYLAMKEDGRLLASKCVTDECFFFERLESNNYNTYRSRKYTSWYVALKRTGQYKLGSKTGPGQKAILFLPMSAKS
Summary of the method: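 Surface plasmon resonance solution affinity assay on heparin-coated CM4 chips. FGF-2 binding run in HBS-EP containing 300 mM NaCl. Kd is the mean of at least duplicate measurements ± SD.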

HUVEC [9] = experiment: Cytotoxicity against HUVEC; assay type: cell-based; details: human
HUVEC [10] = experiment: Inhibition of FGF2-induced HUVEC cell proliferation; assay type: functional, cell-based; details: Homo sapiens; summary of the method: as §1
HUVEC [11] = experiment: Antiangiogenic activity against HUVEC assessed as inhibition of endothelial cell tube formation on ECM-derived protein matrix at 100 uM by phase contrast microscopy; assay type: functional, cell-based; details: Homo sapiens
Summary of the method: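 HUVECs at passage 4–5 (70–80% confluent) suspended in EGM2 with all supplements except heparin at 4×10^5 cells/mL, mixed 1:1 with compound (final 10, 50, 100 μM), plated in triplicate on growth factor-reduced Matrigel. Incubated 18 h; tubes scored by phase-contrast microscopy. Untreated cells as control; one-way ANOVA with Dunnett's test.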

| Compound | Time (Plasma [1]) | Activity (Aorta) | Activity (HUVEC [2]) | Ki (Heparanase) | Activity (Plasma [3]) | Kd [4] | Activity (HUVEC [5]) | Activity [6] | Kd [7] | Kd [8] | LC50 (HUVEC [9]) | Activity (HUVEC [10]) | TIME (Plasma [1]) | inhibition (HUVEC [11]) |
| --- | --- | --- | --- | --- | --- | --- | --- | --- | --- | --- | --- | --- | --- | --- |
| O=S(=O)([O-])OC[C@H]1O[C@H](OCc2ccccc2)[C@@H](O[C@H]2O[C@H](COS(=O)(=O)[O-])[C@@H](OS(=O)(=O)[O-])[C@H](O[C@H]3O[C@H](COS(=O)(=O)[O-])[C@@H](OS(=O)(=O)[O-])[C@H](O[C@H]4O[C@H](COS(=O)(=O)[O-])[C@@H](OS(=O)(=O)[O-])[C@H](OS(=O)(=O)[O-])[C@@H]4OS(=O)(=O)[O-])[C@@H]3OS(=O)(=O)[O-])[C@@H]2OS(=O)(=O)[O-])[C@@H](OS(=O)(=O)[O-])[C@@H]1OS(=O)(=O)[O-].[Na+].[Na+].[Na+].[Na+].[Na+].[Na+].[Na+].[Na+].[Na+].[Na+].[Na+].[Na+].[Na+] | 417.9 s | Active | Active | 0.28 µM | 281.1 s | 0.021 µM | Active | Toxic | 0.00024 µM | 0.129 µM | > 100 µM | Active | – | – |
| O=S(=O)([O-])OC[C@H]1O[C@H](OCCCCCCCCn2cc(-c3ccccc3)nn2)[C@@H](O[C@H]2O[C@H](COS(=O)(=O)[O-])[C@@H](OS(=O)(=O)[O-])[C@H](O[C@H]3O[C@H](COS(=O)(=O)[O-])[C@@H](OS(=O)(=O)[O-])[C@H](O[C@H]4O[C@H](COS(=O)(=O)[O-])[C@@H](OS(=O)(=O)[O-])[C@H](OS(=O)(=O)[O-])[C@@H]4OS(=O)(=O)[O-])[C@@H]3OS(=O)(=O)[O-])[C@@H]2OS(=O)(=O)[O-])[C@@H](OS(=O)(=O)[O-])[C@@H]1OS(=O)(=O)[O-].[Na+].[Na+].[Na+].[Na+].[Na+].[Na+].[Na+].[Na+].[Na+].[Na+].[Na+].[Na+].[Na+] | 53 s | – | – | 0.31 µM | 24.4 s | 0.0104 µM | – | Toxic | 0.00028 µM | 0.14 µM | > 100 µM | – | – | – |
| O=S(=O)([O-])OC[C@H]1O[C@H](OCCCCCCCCn2cc(-c3ccccc3)nn2)[C@@H](O[C@H]2O[C@H](COS(=O)(=O)[O-])[C@@H](OS(=O)(=O)[O-])[C@H](O[C@H]3O[C@H](COS(=O)(=O)[O-])[C@@H](OS(=O)(=O)[O-])[C@H](O[C@H]4O[C@H](COS(=O)(=O)[O-])[C@@H](OS(=O)(=O)[O-])[C@H](O[C@H]5O[C@H](COS(=O)(=O)[O-])[C@@H](OS(=O)(=O)[O-])[C@H](OS(=O)(=O)[O-])[C@@H]5OS(=O)(=O)[O-])[C@@H]4OS(=O)(=O)[O-])[C@@H]3OS(=O)(=O)[O-])[C@@H]2OS(=O)(=O)[O-])[C@@H](OS(=O)(=O)[O-])[C@@H]1OS(=O)(=O)[O-].[Na+].[Na+].[Na+].[Na+].[Na+].[Na+].[Na+].[Na+].[Na+].[Na+].[Na+].[Na+].[Na+].[Na+].[Na+].[Na+] | 96.9 s | – | – | 0.42 µM | 38.4 s | 0.00062 µM | – | – | 0.00016 µM | 0.043 µM | > 100 µM | – | – | – |
| O=S(=O)([O-])OC[C@H]1O[C@H](OCCCCCCCCn2cc(-c3cccc4ccccc34)nn2)[C@@H](O[C@H]2O[C@H](COS(=O)(=O)[O-])[C@@H](OS(=O)(=O)[O-])[C@H](O[C@H]3O[C@H](COS(=O)(=O)[O-])[C@@H](OS(=O)(=O)[O-])[C@H](O[C@H]4O[C@H](COS(=O)(=O)[O-])[C@@H](OS(=O)(=O)[O-])[C@H](O[C@H]5O[C@H](COS(=O)(=O)[O-])[C@@H](OS(=O)(=O)[O-])[C@H](OS(=O)(=O)[O-])[C@@H]5OS(=O)(=O)[O-])[C@@H]4OS(=O)(=O)[O-])[C@@H]3OS(=O)(=O)[O-])[C@@H]2OS(=O)(=O)[O-])[C@@H](OS(=O)(=O)[O-])[C@@H]1OS(=O)(=O)[O-].[Na+].[Na+].[Na+].[Na+].[Na+].[Na+].[Na+].[Na+].[Na+].[Na+].[Na+].[Na+].[Na+].[Na+].[Na+].[Na+] | 89 s | – | – | 0.36 µM | 20 s | 0.0007 µM | – | – | 0.00012 µM | 0.035 µM | > 100 µM | – | – | – |
| O=S(=O)([O-])OC[C@H]1O[C@H](OCc2ccccc2)[C@@H](O[C@H]2O[C@H](COS(=O)(=O)[O-])[C@@H](OS(=O)(=O)[O-])[C@H](O[C@H]3O[C@H](COS(=O)(=O)[O-])[C@@H](OS(=O)(=O)[O-])[C@H](O[C@H]4O[C@H](COS(=O)(=O)[O-])[C@@H](OS(=O)(=O)[O-])[C@H](O[C@H]5O[C@H](COS(=O)(=O)[O-])[C@@H](OS(=O)(=O)[O-])[C@H](OS(=O)(=O)[O-])[C@@H]5OS(=O)(=O)[O-])[C@@H]4OS(=O)(=O)[O-])[C@@H]3OS(=O)(=O)[O-])[C@@H]2OS(=O)(=O)[O-])[C@@H](OS(=O)(=O)[O-])[C@@H]1OS(=O)(=O)[O-].[Na+].[Na+].[Na+].[Na+].[Na+].[Na+].[Na+].[Na+].[Na+].[Na+].[Na+].[Na+].[Na+].[Na+].[Na+].[Na+] | >500 s | Active | – | 0.37 µM | >500 s | 0.0018 µM | – | Toxic | 0.00016 µM | 0.095 µM | > 100 µM | – | – | – |
| MUPARFOSTAT SODIUM [listing 1 of 2 here] | – | – | – | – | – | – | – | Toxic | – | – | > 100 µM | – | – | – |
| MUPARFOSTAT SODIUM [listing 2 of 2 here] | – | – | – | – | > 500 s | – | – | – | – | – | – | – | > 0.139 h | 58% |
| O=S(=O)([O-])OC[C@H]1O[C@H](OCCCCCCCCn2cc(-c3cccc4ccccc34)nn2)[C@@H](O[C@H]2O[C@H](COS(=O)(=O)[O-])[C@@H](OS(=O)(=O)[O-])[C@H](O[C@H]3O[C@H](COS(=O)(=O)[O-])[C@@H](OS(=O)(=O)[O-])[C@H](O[C@H]4O[C@H](COS(=O)(=O)[O-])[C@@H](OS(=O)(=O)[O-])[C@H](OS(=O)(=O)[O-])[C@@H]4OS(=O)(=O)[O-])[C@@H]3OS(=O)(=O)[O-])[C@@H]2OS(=O)(=O)[O-])[C@@H](OS(=O)(=O)[O-])[C@@H]1OS(=O)(=O)[O-].[Na+].[Na+].[Na+].[Na+].[Na+].[Na+].[Na+].[Na+].[Na+].[Na+].[Na+].[Na+].[Na+] | 59.5 s | – | – | 0.27 µM | 28.8 s | 0.0071 µM | – | – | 0.00019 µM | 0.11 µM | > 100 µM | – | – | – |

Reference: ChEMBL document CHEMBL1157543, “Synthesis and biological evaluation of polysulfated oligosaccharide glycosides as inhibitors of angiogenesis and tumor growth” (J Med Chem, 2010)
